Measured values published in ChEMBL document CHEMBL1240439, “Synthesis and docking studies of novel benzopyran-2-ones with anticancer activity” (2010).

What was measured:
Assay type in all cases: functional
[1] = system: BT-549; assay: Cytotoxicity against human BT549 cells assessed as cell growth at 10 uM after 48 hrs by sulforhodamine B assay; settings: BT-549, 48 h, read-out: Activity
[2] = system: UO-31; assay: Cytotoxicity against human UO31 cells assessed as cell growth at 10 uM after 48 hrs by sulforhodamine B assay; settings: UO-31, 48 h, read-out: Activity
[3] = system: SF-295; assay: Cytotoxicity against human SF295 cells assessed as cell growth at 10 uM after 48 hrs by sulforhodamine B assay; settings: SF-295, 48 h, read-out: Activity
[4] = system: SK-MEL-5; assay: Cytotoxicity against human SK-MEL-5 cells assessed as cell growth at 10 uM after 48 hrs by sulforhodamine B assay; settings: SK-MEL-5, 48 h, read-out: Activity
[5] = system: NCI-H322M; assay: Cytotoxicity against human NCI-H322M cells assessed as cell growth at 10 uM after 48 hrs by sulforhodamine B assay; settings: read-out: Activity
[6] = system: OVCAR-5; assay: Cytotoxicity against human OVCAR5 cells assessed as cell growth at 10 uM after 48 hrs by sulforhodamine B assay; settings: OVCAR-5, 48 h, read-out: Activity
[7] = system: T47D; assay: Cytotoxicity against human T47D cells assessed as cell growth at 10 uM after 48 hrs by sulforhodamine B assay; settings: read-out: Activity
[8] = system: HCT-116; assay: Cytotoxicity against human HCT116 cells after 48 hrs by sulforhodamine B assay; settings: HCT-116, 48 h
Summary of the method: (§1)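 Cells were plated at 5000–40,000/well according to doubling time and preincubated 24 h at 37 °C, 5% CO2. Time-zero plates were TCA-fixed. DMSO stocks were diluted in medium with gentamycin to five concentrations (10-fold or ½ log series) plus control, then incubated 48 h. Adherent cells were fixed with cold TCA (suspension cells with 16% final), stained with SRB, and read at 515 nm. GI50, TGI and LC50 were calculated per line.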

[9] = system: HCT-15; assay: Cytotoxicity against human HCT15 cells assessed as cell growth at 10 uM after 48 hrs by sulforhodamine B assay; settings: HCT-15, 48 h, read-out: Activity
[10] = system: KM12; assay: Cytotoxicity against human KM12 cells assessed as cell growth at 10 uM after 48 hrs by sulforhodamine B assay; settings: KM12, 48 h, read-out: Activity
[11] = system: HOP-62; assay: Cytotoxicity against human HOP62 cells assessed as cell growth at 10 uM after 48 hrs by sulforhodamine B assay; settings: HOP-62, 48 h, read-out: Activity
[12] = system: SR; assay: Cytotoxicity against human SR cells assessed as cell growth at 10 uM after 48 hrs by sulforhodamine B assay; settings: read-out: Activity
[13] = system: MDA-MB-468; assay: Cytotoxicity against human MDA-MB-468 cells assessed as cell growth at 10 uM after 48 hrs by sulforhodamine B assay; settings: MDA-MB-468, 48 h, read-out: Activity
[14] = Cytotoxicity against human CNS cancer cells after 48 hrs by sulforhodamine B assay; settings: Cancer cell lines; summary of the method: as §1
[15] = system: NCI-H23; assay: Cytotoxicity against human NCI-H23 cells assessed as cell growth at 10 uM after 48 hrs by sulforhodamine B assay; settings: NCI-H23, 48 h, read-out: Activity
[16] = system: UACC-62; assay: Cytotoxicity against human UACC62 cells assessed as cell growth at 10 uM after 48 hrs by sulforhodamine B assay; settings: UACC-62, 48 h, read-out: Activity
[17] = system: RPMI-8226; assay: Cytotoxicity against human RPMI8226 cells assessed as cell growth at 10 uM after 48 hrs by sulforhodamine B assay; settings: RPMI-8226, 48 h, read-out: Activity
[18] = system: U-251; assay: Cytotoxicity against human U251 cells assessed as cell growth at 10 uM after 48 hrs by sulforhodamine B assay; settings: U-251, 48 h, read-out: Activity
[19] = system: SN12C; assay: Cytotoxicity against human SN12C cells assessed as cell growth at 10 uM after 48 hrs by sulforhodamine B assay; settings: read-out: Activity
[20] = system: CCRF-CEM; assay: Cytotoxicity against human CCRF-CEM cells assessed as cell growth at 10 uM after 48 hrs by sulforhodamine B assay; settings: read-out: Activity
[21] = system: UACC-257; assay: Cytotoxicity against human UACC257 cells assessed as cell growth at 10 uM after 48 hrs by sulforhodamine B assay; settings: UACC-257, 48 h, read-out: Activity
[22] = system: NCI-H460; assay: Cytotoxicity against human NCI-H460 cells assessed as cell growth at 10 uM after 48 hrs by sulforhodamine B assay; settings: NCI-H460, 48 h, read-out: Activity
[23] = system: MCF7; assay: Cytotoxicity against human MCF7 cells assessed as cell growth at 10 uM after 48 hrs by sulforhodamine B assay; settings: MCF7, 48 h, read-out: Activity
[24] = system: HL-60(TB); assay: Cytotoxicity against human HL-60(TB) cells after 48 hrs by sulforhodamine B assay; settings: HL-60, 48 h
Summary of the method: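 Cells plated at 5000–40,000/well by doubling time and held 24 h at 37 °C, 5% CO2, with TCA-fixed zero-time plates. Drug given as DMSO stock diluted in medium with 50 μg/ml gentamycin, five concentrations (10-fold or ½ log steps), for 48 h. Settled suspension cells fixed with TCA (final 16%), stained with 0.4% SRB, read at 515 nm. GI50, TGI and LC50 calculated.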

[25] = system: M14; assay: Cytotoxicity against human M14 cells assessed as cell growth at 10 uM after 48 hrs by sulforhodamine B assay; settings: M14, 48 h, read-out: Activity
[26] = system: ACHN; assay: Cytotoxicity against human ACHN cells assessed as cell growth at 10 uM after 48 hrs by sulforhodamine B assay; settings: read-out: Activity
[27] = Cytotoxicity against human prostate cancer cells after 48 hrs by sulforhodamine B assay; settings: Cancer cell lines
Summary of the method: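 Cells plated at 5000–40,000/well according to doubling time, then held 24 h at 37 °C, 5% CO2, with time-zero plates TCA-fixed. DMSO stocks (400× top concentration) were diluted in medium containing 50 μg/ml gentamycin, giving five 10-fold or ½-log concentrations. After 48 h, adherent cells were fixed in 10% TCA and suspension cells in 16% TCA (final), stained with 0.4% SRB, read at 515 nm. GI50, TGI and LC50 were calculated per cell line.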

[28] = system: HCT-116; assay: Cytotoxicity against human HCT116 cells assessed as cell growth at 10 uM after 48 hrs by sulforhodamine B assay; settings: HCT-116, 48 h, read-out: Activity
[29] = system: DU-145; assay: Cytotoxicity against human DU145 cells assessed as cell growth at 10 uM after 48 hrs by sulforhodamine B assay; settings: DU-145, 48 h, read-out: Activity
[30] = system: MDA-MB-231; assay: Cytotoxicity against human MDA-MB-231 cells assessed as cell growth at 10 uM after 48 hrs by sulforhodamine B assay; settings: MDA-MB-231, 48 h, read-out: Activity
[31] = system: PC-3; assay: Cytotoxicity against human PC3 cells assessed as cell growth at 10 uM after 48 hrs by sulforhodamine B assay; settings: PC-3, 48 h, read-out: Activity
[32] = read-out: LC50 (the source's name)

Compound: Cc1cc(=O)n(C(=O)COc2ccc3c(-c4ccccc4)cc(=O)oc3c2C)[nH]1
- growth at 10 µM [1]: -65.8%
- growth at 10 µM [2]: 18.6%
- growth at 10 µM [3]: -77.2%
- growth at 10 µM [4]: -31.5%
- growth at 10 µM [5]: -24.7%
- growth at 10 µM [6]: 10.2%
- growth at 10 µM [7]: -1.54%
- GI50 [8]: 1.94 µM
- TGI [8]: 3.76 µM
- growth at 10 µM [9]: 38.3%
- growth at 10 µM [10]: -12%
- growth at 10 µM [11]: -18.6%
- growth at 10 µM [12]: 18.5%
- growth at 10 µM [13]: -8.13%
- GI50 [14]: 2.58 µM
- TGI [14]: 8.85 µM
- CC50 [14, 32]: 27.7 µM
- growth at 10 µM [15]: 1.86%
- growth at 10 µM [16]: -27.3%
- growth at 10 µM [17]: -18.2%
- growth at 10 µM [18]: -72.4%
- growth at 10 µM [19]: -69.3%
- growth at 10 µM [20]: 13.5%
- growth at 10 µM [21]: 6.57%
- growth at 10 µM [22]: 10.9%
- growth at 10 µM [23]: -14.4%
- TGI [24]: 2.62 µM
- growth at 10 µM [25]: 17.6%
- growth at 10 µM [26]: 41.6%
- GI50 [27]: 2.38 µM
- TGI [27]: 5.75 µM
- CC50 [27, 32]: 29.4 µM
- growth at 10 µM [28]: -65.9%
- growth at 10 µM [29]: -56.3%
- growth at 10 µM [30]: -30%
- growth at 10 µM [31]: -93%
